Measured values from publication PMC6682041 (ACS Omega, 2019).

Key:
[1] = biological target: T1, electric eel AChE (Electrophorus electricus, UniProt O42275); experiment: Cholinesterase enzyme inhibition assay; format: biochemical
In short: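 Electric eel AChE, added as a 0.36 U/mL solution, was preincubated 15 min at room temperature in sodium phosphate buffer (pH 8.0) with test compound dissolved in 10% DMSO. DTNB and […] substrate were then added, with a further 10 min at room temperature. Absorbance was read at 412 nm, in triplicate. % inhibition = (1 − T/C) × 100; IC50 from the log dose–inhibition curve.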

[2] = biological target: T2, horse serum BChE (Equus caballus, UniProt P81908); experiment: Cholinesterase enzyme inhibition assay; format: biochemical
[3] = biological target: T3, human recombinant β-secretase (BACE1) (Homo sapiens, UniProt P56817); experiment: BACE1 enzyme inhibition assay; format: biochemical
[4] = biological target: human recombinant GSK-3β (Homo sapiens, UniProt P49841); experiment: biochemical
[5] = biological target: T1, electric eel AChE; experiment: Enzyme kinetics of AChE inhibition; format: biochemical; conditions: for AChE inhibition type: determined by the Lineweaver–Burk plot
In short: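 Electric eel AChE (0.36 U/mL solution) was preincubated 15 min at RT with the test compound (0.5–10 µM, from 10% DMSO) in sodium phosphate buffer pH 8.0. DTNB and acetylthiocholine (0.1, 0.3, 0.6 […]) were then added, with 10 min at RT and A412 read. Run in triplicate. Inhibition type came from Lineweaver–Burk plots and Ki from Dixon plots.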

[6] = biological target: T2, horse serum BChE; experiment: Enzyme kinetics of BChE inhibition; format: biochemical; conditions: for BChE inhibition type: determined by the Lineweaver–Burk plot
In short: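 Horse serum BChE (0.36 U/mL solution) was preincubated 15 min at RT with the test compound (1.25–10 µM, from 10% DMSO) in sodium phosphate buffer pH 8.0. Reaction started with DTNB plus butyrylthiocholine (0.1, 0.3, 0.6 […]), then 10 min at RT and A412 read. Run in triplicate. Lineweaver–Burk plots gave the inhibition mode; Dixon plots gave Ki.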

[7] = biological target: T3, human recombinant β-secretase (BACE1); experiment: Enzyme kinetics of BACE1 inhibition; format: biochemical; conditions: for BACE1 inhibition type: determined by the Lineweaver–Burk plot
In short: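 FRET kit using human recombinant β-secretase (1.0 U/mL solution) in assay buffer pH 4.5. The test compound (0.625–5 µM) was mixed with substrate at 250, 375 or 750 nM and incubated 60 min at RT in the dark. Fluorescence was read at ex 545/em 585 nm, and inhibition taken from the 0 to 60 min change versus control. Lineweaver–Burk plots gave the mechanism; Dixon plots gave Ki.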

[8] = biological target: Aβ25–35 (Homo sapiens, UniProt P05067); experiment: Self-induced Aβ25–35 aggregation inhibition assay; format: biochemical; conditions: read-out: inhibition of self-induced Aβ25–35 aggregation
In short: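 Aβ25–35 was lyophilized from HFIP, taken to a 0.4 mM stock in 65% acetonitrile and diluted 2-fold in 69 mM phosphate pH 7.0. Test compound (0.2, 2, 20 µM) or reference inhibitor (10 µM) was added, then 24 h at 4 °C. ThT (25 µM, glycine–NaOH pH 8.5) was added, with 5 min before reading ex 446/em 490 nm. %inhibition = 100 − (Fi/Fc × 100); mean ± SD, n=3.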

T1 sequence (O42275 24-633): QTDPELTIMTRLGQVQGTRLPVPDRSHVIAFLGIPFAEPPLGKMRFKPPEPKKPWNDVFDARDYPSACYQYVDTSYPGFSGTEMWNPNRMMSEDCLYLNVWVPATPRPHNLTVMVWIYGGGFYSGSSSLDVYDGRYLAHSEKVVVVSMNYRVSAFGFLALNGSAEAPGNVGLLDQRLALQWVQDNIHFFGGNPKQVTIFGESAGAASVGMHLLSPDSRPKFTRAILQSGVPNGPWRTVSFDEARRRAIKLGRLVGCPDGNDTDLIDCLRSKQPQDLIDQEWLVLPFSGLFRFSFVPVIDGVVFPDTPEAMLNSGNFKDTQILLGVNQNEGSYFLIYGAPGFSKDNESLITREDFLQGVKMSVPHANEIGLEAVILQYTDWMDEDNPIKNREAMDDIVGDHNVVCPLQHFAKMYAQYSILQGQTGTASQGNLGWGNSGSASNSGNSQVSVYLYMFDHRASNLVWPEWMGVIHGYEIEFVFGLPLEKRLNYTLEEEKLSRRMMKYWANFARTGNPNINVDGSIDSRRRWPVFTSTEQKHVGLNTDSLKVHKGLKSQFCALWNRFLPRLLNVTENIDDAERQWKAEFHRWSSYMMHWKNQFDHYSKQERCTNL
T3 sequence (P56817 46-501): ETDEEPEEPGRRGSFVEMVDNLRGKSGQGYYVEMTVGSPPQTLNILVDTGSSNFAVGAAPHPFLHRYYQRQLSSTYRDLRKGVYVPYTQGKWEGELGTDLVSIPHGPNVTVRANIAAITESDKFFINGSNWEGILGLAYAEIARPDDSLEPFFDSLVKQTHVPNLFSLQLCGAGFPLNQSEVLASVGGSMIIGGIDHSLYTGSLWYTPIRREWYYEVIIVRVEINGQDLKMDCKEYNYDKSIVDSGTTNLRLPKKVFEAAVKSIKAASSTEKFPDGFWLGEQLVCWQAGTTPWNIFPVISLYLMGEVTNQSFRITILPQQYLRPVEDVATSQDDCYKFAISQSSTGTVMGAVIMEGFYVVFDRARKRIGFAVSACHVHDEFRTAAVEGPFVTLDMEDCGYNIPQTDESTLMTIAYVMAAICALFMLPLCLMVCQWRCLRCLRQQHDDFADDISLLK
T2 sequence (P81908 whole entry): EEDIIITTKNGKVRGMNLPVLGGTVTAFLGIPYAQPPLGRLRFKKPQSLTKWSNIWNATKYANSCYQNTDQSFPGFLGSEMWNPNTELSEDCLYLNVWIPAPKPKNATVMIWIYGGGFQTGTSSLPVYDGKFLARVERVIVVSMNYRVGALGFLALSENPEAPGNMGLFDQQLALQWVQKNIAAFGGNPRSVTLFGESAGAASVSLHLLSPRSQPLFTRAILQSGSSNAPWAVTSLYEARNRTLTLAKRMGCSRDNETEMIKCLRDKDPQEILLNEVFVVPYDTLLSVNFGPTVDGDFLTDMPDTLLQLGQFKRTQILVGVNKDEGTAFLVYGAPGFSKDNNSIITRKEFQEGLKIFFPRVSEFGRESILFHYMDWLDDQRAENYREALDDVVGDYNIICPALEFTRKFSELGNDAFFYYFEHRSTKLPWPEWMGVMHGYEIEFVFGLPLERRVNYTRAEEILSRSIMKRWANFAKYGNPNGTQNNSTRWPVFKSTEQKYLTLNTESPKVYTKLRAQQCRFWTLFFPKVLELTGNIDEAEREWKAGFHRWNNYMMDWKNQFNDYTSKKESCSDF
Sequence of human recombinant GSK-3β (P49841 whole entry): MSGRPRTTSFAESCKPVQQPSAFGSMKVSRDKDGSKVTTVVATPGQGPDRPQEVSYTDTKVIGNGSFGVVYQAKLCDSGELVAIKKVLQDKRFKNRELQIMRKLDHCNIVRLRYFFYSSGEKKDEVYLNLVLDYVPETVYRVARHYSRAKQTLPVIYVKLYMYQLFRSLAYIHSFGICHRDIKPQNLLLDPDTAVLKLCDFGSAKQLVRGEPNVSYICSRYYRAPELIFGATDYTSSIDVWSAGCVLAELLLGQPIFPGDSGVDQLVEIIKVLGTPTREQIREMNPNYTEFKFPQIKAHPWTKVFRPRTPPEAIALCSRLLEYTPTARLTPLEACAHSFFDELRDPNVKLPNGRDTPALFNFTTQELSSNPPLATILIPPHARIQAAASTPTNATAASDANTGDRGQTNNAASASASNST

Compound: OCc1c(Br)c(O)c(O)c(Br)c1Br [Compound 1, 2,3,6-tribromo-4,5-dihydroxybenzyl alcohol]
- IC50 [1]: 7.31 ± 0.25 µM
- IC50 [2]: 8.95 ± 2.18 µM
- IC50 [3]: 5.16 ± 0.6 µM
- IC50 [4]: 229 ± 12.1 µM
- Ki [5]: 0.58 µM
- AChE inhibition type [5]: mixed
- Ki [6]: 1.15 µM
- BChE inhibition type [6]: competitive
- Ki [7]: 3.1 µM
- BACE1 inhibition type [7]: noncompetitive
- inhibition at 20 µM [8]: 66.8%

Compound: COCc1c(Br)c(O)c(O)c(Br)c1Br [Compound 2, 2,3,6-tribromo-4,5-dihydroxybenzyl methyl ether]
- IC50 [1]: 9.61 ± 0.35 µM
- IC50 [2]: 14.4 ± 0.27 µM
- IC50 [3]: 4.79 ± 0.82 µM
- IC50 [4]: 140 ± 15.1 µM
- Ki [5]: 0.71 µM
- AChE inhibition type [5]: mixed
- Ki [6]: 0.51 µM
- BChE inhibition type [6]: competitive
- Ki [7]: 0.7 µM
- BACE1 inhibition type [7]: noncompetitive
- inhibition at 20 µM [8]: 56.7%

Compound: Oc1c(O)c(Br)c(COCc2c(Br)c(O)c(O)c(Br)c2Br)c(Br)c1Br [Compound 3, bis-(2,3,6-tribromo-4,5-dihydroxybenzyl) ether]
- IC50 [1]: 2.66 ± 0.24 µM
- IC50 [2]: 4.03 ± 0.15 µM
- IC50 [3]: 2.32 ± 0.1 µM
- IC50 [4]: 56.5 ± 2.48 µM
- Ki [5]: 0.64 µM
- AChE inhibition type [5]: mixed
- Ki [6]: 0.37 µM
- BChE inhibition type [6]: competitive
- Ki [7]: 1.24 µM
- BACE1 inhibition type [7]: competitive
- inhibition at 20 µM [8]: 58.5%

Compound: COc1ccc2cc3[n+](cc2c1OC)CCc1cc2c(cc1-3)OCO2 [berberine, reference compound]
- IC50 [1]: 1.17 ± 0.09 µM

Compound: COc1cc(/C=C/C(=O)CC(=O)/C=C/c2ccc(O)c(OC)c2)ccc1O [curcumin, reference compound]
- inhibition at 10 µM [8]: 52.4%

Compound: O=c1cc(-c2ccc(O)c(O)c2)oc2cc(O)cc(O)c12 [luteolin, reference compound]
- IC50 [4]: 5.42 ± 0.19 µM
